Most compounds without a hit are left out; they make up all but 11% or so of the library.
Diaphorase act: counter-screen for diaphorase-based assays: diaphorase activators and chemical reducers | AID 1229 | activation factor at 20 µM | Diaphorase/resazurin coupled assay, resorufin fluorescence, 16 min; stronger effect = higher value; 1 = vehicle wells, 0 = NADH-free wells | 190,000 tested, 0.005% active;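 active = diaphorase activity raised at least twofold by the compound at 20 µM; inactive = activation factor below 2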
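Assay system: Purified diaphorase enzyme from Clostridium kluyveri | Amount: Enzyme 0.07 U/mL final | Dosing: Compound 20 µM once, DMSO 1% | Timing: 16 min reaction at room temperature | Detection: Fluorescence, excitation 544 nm and emission 590 nm | Evaluation: Higher resorufin formation from activation or reduction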
WT yeast gro inh: growth inhibition of WT yeast, mitochondrial fusion screen. mitochondrial fusion phenotypic screen, WT strain. inhibition, % at 10 µM. 190,000 tested, 2.1% active. AID 1362; in the data active = inhibition above about 58%; tested in S. cerevisiae
Diaphorase inh: inhibits diaphorase or chemically oxidizes, flagging diaphorase assay artifacts | diaphorase resazurin-to-resorufin fluorescence, NADH, 16 min; bacterial (C. kluyveri) enzyme, not human | inhibition, % at 20 µM | 190,000 tested, 0.69% active;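 active = primary screen inhibition at 20 µM above a set limit, cut at about 50% in these data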;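 also: plate controls were DMSO with full reaction for no effect and wells lacking NADH for full effect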
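Benchmarks: positive control wells lacking NADH, neutral wells with DMSO only. System: bacterial diaphorase enzyme (C. kluyveri). Input: 0.14 U/mL diaphorase, enzyme working solution. Detection: resorufin fluorescence, excitation 544 nm, emission 590 nm. Times: 16-min room-temperature incubation before reading.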
L major viab: Leishmania major promastigote growth inhibition; 200,000 tested, 9% active; Leishmania major promastigotes, resazurin fluorescence viability; inhibition, % at 10 µM;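 also: promastigotes grown with compound for 44 hours at 28 °C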
G6PDH CS: L. mesenteroides G6PDH inhibition counter-screen | Purified L. mesenteroides G6PDH, diaphorase/resazurin coupled fluorescence, 45 min | inhibition, % at 5 µM | 200,000 tested, 0.12% active | AID 1020
An asterisk follows results filed as active; x = no result shown. Rule as the data show it, unless noted: active = inhibition above about 50%; inactive = the rest.

SMILES | Diaphorase act | WT yeast gro inh | Diaphorase inh | L major viab | G6PDH CS
CN1CCOC(=O)/C1=N/Nc1cc(Cl)ccc1Cl | 0.9 | 21 | 8 | 25 | -1
CC(=O)c1ccc(OC2OCCOC2Oc2ccc(C(C)=O)cc2)cc1 (stereo not drawn) | 0.9 | -17 | 10 | -4 | -20
COc1ccc(NCc2nc3ccccc3n2CCOc2ccc(C)cc2)cc1 | 0.9 | 71* | 7 | 91* | -2
COc1cccc(N(C(=O)Cn2nnc(-c3ccc(C)cc3)n2)C(C(=O)NC(C)(C)C)c2c[nH]c3ccccc23)c1 (stereo not drawn) | 0.8 | 21 | 23 | 20 | 4
Cc1ccc2[nH]c(=O)c(C(c3nnnn3CC3CCCO3)N3CCOCC3)cc2c1 (stereo not drawn) | 0.9 | 2 | 14 | -2 | 4
Cc1ccc(-n2c(O)c(C=Nc3ccccc3-c3n[nH]c(=S)[nH]c3=O)c3ccccc3c2=O)c(C)c1 | 0.3 | 15 | 72* | -8 | -1
O=C(N/N=C/c1ccc[nH]1)c1cc(-c2ccc(Cl)cc2)nc2ccccc12 | 0.8 | 69* | 21 | 90* | -3
CC(C)n1c(NCc2nc3ccccc3n2C)nc2ccccc21 | 0.9 | -5 | 11 | 60* | -2
O=C(CNC(=O)c1ccncc1)N/N=C/c1ccccc1[N+](=O)[O-] | 0.9 | 3 | 10 | 18 | 6
CC(C)=NNc1nc(-c2ccccc2)c(C)s1 | 0.9 | 23 | 10 | 5 | -2
O=C(Nc1ccccc1)c1cccc(S(=O)(=O)NCc2ccco2)c1 | 0.9 | -6 | 8 | -1 | 5
S=c1[nH]nc(-c2cc(-c3ccco3)[nH]n2)n1-c1ccccc1Cl | 0.3 | -21 | 71* | 14 | 7
Cn1c(=O)oc2cc(S(=O)(=O)N3CCN(c4ccc(F)cc4)CC3)ccc21 | 0.9 | -13 | 10 | 60* | -18
C=CCn1c(C)c(C(C)=O)c(N2CCN(C(c3ccccc3)c3ccccc3)CC2)nc1=S | 0.7 | 72* | 27 | 18 | -5
O=C(COC(=O)c1ccccc1Br)NCc1ccccc1 | 0.9 | 5 | 11 | 60* | 9
COc1cc(/C=C(\C#N)c2nc3ccccc3[nH]2)c([N+](=O)[O-])cc1OCc1ccccc1 | 0.6 | 11 | 41 | 90* | 12
CCN(CC)S(=O)(=O)c1cc(C(=O)NC2=NCCS2)ccc1Cl | 0.8 | 17 | 16 | 21 | -1
COc1ccc(NC(=O)Cc2ccc(Cl)c(Cl)c2)cn1 | 0.9 | 3 | 7 | 5 | 3
S=C(NCCc1ccccc1)N/N=C/C1CCCCC1 | 0.9 | 72* | 13 | 21 | 3
CCCOC(=O)c1cc(-c2ccc(C=O)o2)ccc1Cl | 0.9 | 3 | 8 | 64* | 20
COC(=O)c1cc(NC(=O)CN(c2ccc(OC)cc2)S(=O)(=O)c2ccc(F)cc2)ccc1Cl | 0.9 | -6 | 7 | 9 | 3
CNC(=S)N(Cc1ccc(OC)cc1)Cc1cc2cccc(C)c2[nH]c1=O | 0.9 | -7 | 12 | 57* | 17
COc1ccc(C2C3=C(CC(C)(C)CC3=O)Nc3cc4c(cc32)OCO4)cc1 (stereo not drawn) | 0.8 | 5 | 18 | 99* | 1
CCOC(=O)C1CCN(S(=O)(=O)c2c(C)[nH]c(=O)[nH]c2=O)CC1 | 0.9 | -8 | 6 | -5 | -8
CCn1nc(C)c(CN2CCCC(CO)(Cc3cccc(Cl)c3)C2)c1C (stereo not drawn) | 0.9 | -13 | 6 | 53* | -3
SMILES | Diaphorase act | WT yeast gro inh | Diaphorase inh | L major viab | G6PDH CS
CCOC(=O)c1cnn(-c2ncnc3sc4c(c23)CCC4)c1N | 0.8 | -11 | 16 | 3 | -1
O=C(Nc1ccccc1)C1=C[C@@H](C2CCCCC2)C[C@@H](OCCCCO)O1 | 0.8 | -12 | 16 | 92* | 12
C=CCNC(=O)c1ccc(OC2CCN(S(=O)(=O)N(C)C)CC2)cc1 | 0.9 | -17 | 12 | -4 | 21
CC(=O)N1N=C(c2cccc(Cl)c2)OC1c1ccc(C(C)C)cc1 (stereo not drawn) | 0.8 | 78* | 15 | -5 | 1
Cc1cc(C)n(-c2nc3c(c(=O)n(C)c(=O)n3C)n2CC(O)COc2ccccc2C)n1 (stereo not drawn) | x | x | x | 0 | x
Nc1nc(CSc2ccc(Cl)cc2)nc(N2CCCCC2)n1 | 0.7 | 74* | 28 | 23 | 10
CCCS(=O)(=O)N1CCN(CCN2C(=O)c3cccc4cccc(c34)C2=O)CC1 | 0.8 | 9 | 17 | 11 | 11
COc1ccc(C(c2nnnn2Cc2ccccc2)N2CCN(c3nc4ccccc4s3)CC2)cc1OC (stereo not drawn) | 0.9 | 19 | 11 | 100* | 2
c1ccc(COc2ccc(OCCCN3CCCCC3)cc2)cc1 | 0.9 | 16 | 5 | 100* | 4
Cc1ccc(C)c(S(=O)(=O)NC(CC(C)C)C(=O)O)c1 (stereo not drawn) | 1.1 | 15 | -6 | -1 | 2
CCOC(=O)CSc1nc2c(sc(=S)n2-c2ccccc2OC)c(=O)n1Cc1ccco1 | 0.8 | 20 | 24 | 3 | 17
CCC(=O)Nc1cccc(-n2nnnc2SCC(=O)N2CCCCC2)c1 | 1 | 3 | -4 | -3 | 7
O=C(CN(CCc1ccccc1)C(=O)CNS(=O)(=O)c1ccc(F)cc1)NCC1CCCO1 (stereo not drawn) | 0.9 | 4 | 13 | -1 | 5
COc1cccc(C(=O)NCCSc2ccc(C)cc2)c1 | 0.9 | 22 | 6 | -1 | 24
CN(C)c1ccc(-c2nc3ccccn3c2/N=C/c2ccc(Br)cc2)cc1 | 0.9 | 35 | 8 | 99* | -2
CCOC(=O)C1CCN(CCC(=O)Nc2ccc(F)cc2)CC1 | 1 | -13 | 0 | 70* | 4
Cn1c(NC(=O)C2CCCO2)cc(=O)n(C)c1=O (stereo not drawn) | 0.9 | 13 | 15 | -8 | 2
Cc1ccc(S(=O)(=O)NCCc2ccncc2)cc1C | 1.1 | 0 | -9 | 0 | 6
O=C(c1ccco1)N1CCN(Cc2cn[nH]c2-c2ccc(F)cc2F)CC1 | 0.9 | -1 | 8 | -3 | 8
COc1ccc(-c2noc(-c3cccnc3)n2)cc1OC | 0.8 | 2 | 15 | -2 | 1
Clc1ccc(Cn2c(-c3cccnc3Cl)nc3ccccc32)c(Cl)c1 | 0.7 | 9 | 27 | 99* | 6
CC(=O)c1ccc(Nc2cc(C)nc3ccc(C)cc23)cc1 | 1.1 | -2 | -10 | 84* | 18
COc1cc(C2Nc3ccccc3C(=O)N2c2ccc3c(c2)OCCO3)ccc1OCC(C)C (stereo not drawn) | 0.7 | 22 | 32 | 17 | 2
COc1ccc(/C=N/N=C/c2ccc(OC)c(OC)c2)cc1OC | 1 | -1 | 3 | -5 | -2
COc1ccc(C(c2nnnn2C2CCCCC2)N2CCN(c3ccc(OC)cc3)CC2)cc1 (stereo not drawn) | 0.8 | 43 | 20 | 89* | 2
COc1ccc(-c2ccc(SCC(=O)c3ccc(F)cc3)nn2)cc1OC | 1 | 22 | -2 | 63* | 2
Cc1ccc(NC(=O)[C@@H](NC(=O)c2cccc(S(=O)(=O)N3CCOCC3)c2)C(C)C)cc1C | 0.8 | 16 | 23 | 76* | 1
CC(C)(O)CC[C@@H](O)[C@](C)(O)[C@H]1CC[C@@]2(O)C3=CC(=O)[C@@H]4C[C@@H](O)[C@@H](O)C[C@]4(C)C3CC[C@]12C (stereo partly drawn) | 0.8 | 8 | 21 | -15 | 9

Assay outcomes as filed in PubChem BioAssay.
